≈ marks a conversion by molar mass, not a printed value.
Experiments:
Escherichia coli [1] = assay: Antibacterial activity against Escherichia coli J53 harboring beta-lactamase NDM-1 by Etest method; assay type: functional
In short: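 Transconjugant of E. coli J53 recipient, mated with donor on blood agar without selection for 18 h. Selected on MacConkey agar with sodium azide (100 μg/ml) plus ceftazidime (8 μg/ml). Transfer confirmed by indole test and PCR for the MBL gene. Susceptibility read by Etest.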

Klebsiella pneumoniae [2] = assay: Antibacterial activity against Klebsiella pneumoniae 05-560 by Etest method; assay type: functional
Escherichia coli [3] = assay: Antibacterial activity against Escherichia coli TOP10 by Etest method; assay type: functional
Escherichia coli [4] = assay: Antibacterial activity against Escherichia coli J53 by Etest method; assay type: functional
Escherichia coli [5] = assay: Antibacterial activity against Escherichia coli NF-NDM-1 by Etest method; assay type: functional
Escherichia coli [6] = assay: Antibacterial activity against Escherichia coli TOP10 harboring beta-lactamase NDM-1 by Etest method; assay type: functional
In short: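 Fragments from BamHI, EcoRI or HindIII digests of K. pneumoniae 05-506 DNA were cloned into vector pK18 and electroporated into E. coli TOP10. Transformants were selected on LB agar with X-gal (30 μg/ml), ceftazidime (6 μg/ml) and kanamycin (25 μg/ml). Susceptibility read by Etest.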

Klebsiella pneumoniae [7] = assay: Ratio of Kcat to Km for Klebsiella pneumoniae 05-560 beta-lactamase IMP1
Klebsiella pneumoniae [8] = assay: Activity of Klebsiella pneumoniae 05-560 beta-lactamase IMP1 by spectrophotometry
[9] = system: CC(C)(O/N=C(\C(=O)N[C@@H]1C(=O)N2C(C(=O)[O-])=C(C[n+]3ccccc3)CS[C@H]12)c1csc(N)n1)C(=O)O; assay: (§1) Ratio of Kcat to Km for Klebsiella pneumoniae 05-560 beta-lactamase VIM2
[10] = system: CO/N=C(\C(=O)N[C@@H]1C(=O)N2C(C(=O)O)=C(COC(C)=O)CS[C@H]12)c1csc(N)n1; assay: as §1
[11] = system: CCN1CCN(C(=O)N[C@@H](C(=O)N[C@@H]2C(=O)N3[C@@H]2SC(C)(C)[C@@H]3C(=O)O)c2ccccc2)C(=O)C1=O; assay: as §1
[12] = system: CC(=O)OCC1=C(C(=O)O)N2C(=O)[C@@H](NC(=O)Cc3cccs3)[C@H]2SC1; assay: as §1
[13] = system: CC1(C)S[C@@H]2[C@H](NC(=O)Cc3ccccc3)C(=O)N2[C@H]1C(=O)O; assay: as §1
[14] = system: CC(C)(O/N=C(\C(=O)N[C@@H]1C(=O)N2C(C(=O)[O-])=C(C[n+]3ccccc3)CS[C@H]12)c1csc(N)n1)C(=O)O; assay: (§2) Activity of Klebsiella pneumoniae 05-560 beta-lactamase VIM2 by spectrophotometry
[15] = system: CO/N=C(\C(=O)N[C@@H]1C(=O)N2C(C(=O)O)=C(COC(C)=O)CS[C@H]12)c1csc(N)n1; assay: as §2
[16] = system: CCN1CCN(C(=O)N[C@@H](C(=O)N[C@@H]2C(=O)N3[C@@H]2SC(C)(C)[C@@H]3C(=O)O)c2ccccc2)C(=O)C1=O; assay: as §2
[17] = system: CO[C@@]1(NC(=O)Cc2cccs2)C(=O)N2C(C(=O)O)=C(COC(N)=O)CS[C@@H]21; assay: as §2
[18] = system: CC(=O)OCC1=C(C(=O)O)N2C(=O)[C@@H](NC(=O)Cc3cccs3)[C@H]2SC1; assay: as §2
[19] = system: CC1(C)S[C@@H]2[C@H](NC(=O)Cc3ccccc3)C(=O)N2[C@H]1C(=O)O; assay: as §2
[20] = substrate: CC(C)(O/N=C(\C(=O)N[C@@H]1C(=O)N2C(C(=O)[O-])=C(C[n+]3ccccc3)CS[C@H]12)c1csc(N)n1)C(=O)O; assay: (§3) Ratio of Kcat to Km for Klebsiella pneumoniae 05-560 beta-lactamase NDM-1
In short: (§4)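 NDM-1 was expressed as a His-trx fusion. The cleared lysate (12,000 rpm, 30 min, 4°C) was bound to Ni-NTA agarose and eluted with 300 mM imidazole. The tag was cut off with TEV protease, and the protein was finished by GS320 gel filtration.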

[21] = substrate: CC1(C)S[C@@H]2[C@H](NC(=O)Cc3ccccc3)C(=O)N2[C@H]1C(=O)O; assay: as §3; in short: as §4
[22] = substrate: CO[C@@]1(NC(=O)Cc2cccs2)C(=O)N2C(C(=O)O)=C(COC(N)=O)CS[C@@H]21; assay: as §3; in short: as §4
[23] = substrate: CO/N=C(\C(=O)N[C@@H]1C(=O)N2C(C(=O)[O-])=C(C[N+]3(C)CCCC3)CS[C@H]12)c1csc(N)n1; assay: as §3; in short: as §4
[24] = substrate: C[C@@H](O)[C@H]1C(=O)N2C(C(=O)O)=C(SCCNC=N)C[C@H]12; assay: as §3; in short: as §4
[25] = substrate: CC1(C)S[C@@H]2[C@H](NC(=O)[C@H](N)c3ccccc3)C(=O)N2[C@H]1C(=O)O; assay: as §3; in short: as §4
[26] = substrate: CO/N=C(\C(=O)N[C@@H]1C(=O)N2C(C(=O)O)=C(COC(C)=O)CS[C@H]12)c1csc(N)n1; assay: as §3; in short: as §4
[27] = substrate: CCN1CCN(C(=O)N[C@@H](C(=O)N[C@@H]2C(=O)N3[C@@H]2SC(C)(C)[C@@H]3C(=O)O)c2ccccc2)C(=O)C1=O; assay: as §3; in short: as §4
[28] = substrate: CC(=O)OCC1=C(C(=O)O)N2C(=O)[C@@H](NC(=O)Cc3cccs3)[C@H]2SC1; assay: as §3; in short: as §4
[29] = substrate: CC(C)(O/N=C(\C(=O)N[C@@H]1C(=O)N2C(C(=O)[O-])=C(C[n+]3ccccc3)CS[C@H]12)c1csc(N)n1)C(=O)O; assay: (§5) Activity of Klebsiella pneumoniae 05-560 beta-lactamase NDM-1 by spectrophotometry; in short: as §4
[30] = substrate: CC1(C)S[C@@H]2[C@H](NC(=O)Cc3ccccc3)C(=O)N2[C@H]1C(=O)O; assay: as §5; in short: as §4
[31] = substrate: CO[C@@]1(NC(=O)Cc2cccs2)C(=O)N2C(C(=O)O)=C(COC(N)=O)CS[C@@H]21; assay: as §5; in short: as §4
[32] = substrate: CO/N=C(\C(=O)N[C@@H]1C(=O)N2C(C(=O)[O-])=C(C[N+]3(C)CCCC3)CS[C@H]12)c1csc(N)n1; assay: as §5; in short: as §4
[33] = substrate: C[C@@H](O)[C@H]1C(=O)N2C(C(=O)O)=C(SCCNC=N)C[C@H]12; assay: as §5; in short: as §4
[34] = substrate: CC1(C)S[C@@H]2[C@H](NC(=O)[C@H](N)c3ccccc3)C(=O)N2[C@H]1C(=O)O; assay: as §5; in short: as §4
[35] = substrate: CO/N=C(\C(=O)N[C@@H]1C(=O)N2C(C(=O)O)=C(COC(C)=O)CS[C@H]12)c1csc(N)n1; assay: as §5; in short: as §4
[36] = substrate: CCN1CCN(C(=O)N[C@@H](C(=O)N[C@@H]2C(=O)N3[C@@H]2SC(C)(C)[C@@H]3C(=O)O)c2ccccc2)C(=O)C1=O; assay: as §5; in short: as §4
[37] = substrate: CC(=O)OCC1=C(C(=O)O)N2C(=O)[C@@H](NC(=O)Cc3cccs3)[C@H]2SC1; assay: as §5; in short: as §4

Molecule: COLISTIN
- MIC (Escherichia coli [1]): 0.25 µg/mL
- MIC (Klebsiella pneumoniae [2]): 0.75 µg/mL
- MIC (Escherichia coli [3]): 0.38 µg/mL
- MIC (Escherichia coli [4]): 0.25 µg/mL
- MIC (Escherichia coli [5]): 0.25 µg/mL
- MIC (Escherichia coli [6]): 0.38 µg/mL

Molecule: O=C(O)c1cn(C2CC2)c2cc(N3CCNCC3)c(F)cc2c1=O [CIPROFLOXACIN]
- MIC (Escherichia coli [1]): 0.047 µg/mL (≈ 0.142 µM)
- MIC (Klebsiella pneumoniae [2]): > 256 µg/mL
- MIC (Escherichia coli [4]): 0.032 µg/mL (≈ 0.0966 µM)

Molecule: CO[C@@]1(NC(=O)Cc2cccs2)C(=O)N2C(C(=O)O)=C(COC(N)=O)CS[C@@H]21 [CEFOXITIN]
- MIC (Escherichia coli [1]): > 256 µg/mL
- MIC (Klebsiella pneumoniae [2]): > 256 µg/mL
- MIC (Escherichia coli [3]): 4 µg/mL (≈ 9.36 µM)
- MIC (Escherichia coli [4]): 2 µg/mL (≈ 4.68 µM)
- kcat/Km (Klebsiella pneumoniae [7]): 2e+06 M⁻¹ s⁻¹
- MIC (Escherichia coli [5]): > 256 µg/mL
- MIC (Escherichia coli [6]): > 256 µg/mL

Molecule: CO/N=C(\C(=O)N[C@@H]1C(=O)N2C(C(=O)O)=C(COC(N)=O)CS[C@H]12)c1ccco1 [CEFUROXIME]
- MIC (Escherichia coli [1]): > 256 µg/mL
- MIC (Klebsiella pneumoniae [2]): > 256 µg/mL
- MIC (Escherichia coli [3]): 8 µg/mL (≈ 18.9 µM)
- MIC (Escherichia coli [4]): 8 µg/mL (≈ 18.9 µM)
- MIC (Escherichia coli [5]): > 256 µg/mL
- MIC (Escherichia coli [6]): > 256 µg/mL

Molecule: C[C@@H](O)[C@H]1C(=O)N2C(C(=O)O)=C(S[C@@H]3CN[C@H](C(=O)Nc4cccc(C(=O)O)c4)C3)[C@H](C)[C@H]12
- MIC (Escherichia coli [1]): > 32 µg/mL
- MIC (Klebsiella pneumoniae [2]): > 256 µg/mL
- MIC (Escherichia coli [3]): 0.125 µg/mL (≈ 0.263 µM)
- MIC (Escherichia coli [4]): 0.5 µg/mL (≈ 1.05 µM)
- MIC (Escherichia coli [5]): > 32 µg/mL
- MIC (Escherichia coli [6]): 24 µg/mL (≈ 50.5 µM)

Molecule: C[C@@H](O)[C@H]1C(=O)N2C(C(=O)O)=C(SCCNC=N)C[C@H]12 [IMIPENEM ANHYDROUS]
- MIC (Escherichia coli [1]): 16 µg/mL (≈ 53.4 µM)
- MIC (Klebsiella pneumoniae [2]): > 256 µg/mL
- MIC (Escherichia coli [3]): 0.094 µg/mL (≈ 0.314 µM)
- kcat/Km (Klebsiella pneumoniae [7]): 1.2e+06 M⁻¹ s⁻¹
- MIC (Escherichia coli [5]): > 32 µg/mL
- Km (Klebsiella pneumoniae [8]): 39 µM
- kcat (Klebsiella pneumoniae [8]): 46 s⁻¹
- MIC (Escherichia coli [6]): 12 µg/mL (≈ 40.1 µM)

Molecule: Metallo-beta-lactamase VIM-2 (Klebsiella pneumoniae) (from UniProt Q3Y6Q3)
- kcat/Km [9]: 900000 M⁻¹ s⁻¹
- kcat/Km [10]: 860000 M⁻¹ s⁻¹
- kcat/Km [11]: 450000 M⁻¹ s⁻¹
- kcat/Km [12]: 1.28e+06 M⁻¹ s⁻¹
- kcat/Km [13]: 1.14e+06 M⁻¹ s⁻¹
- Km [14]: 98 µM
- kcat [14]: 89 s⁻¹
- Km [15]: 32 µM
- Km [16]: 72 µM
- kcat [16]: 33 s⁻¹
- Km [17]: 24 µM
- kcat [17]: 3 s⁻¹
- Km [18]: 44 µM
- kcat [18]: 57 s⁻¹
- Km [19]: 49 µM
- kcat [19]: 56 s⁻¹

Molecule: CC(C)(O/N=C(\C(=O)N[C@@H]1C(=O)N2C(C(=O)[O-])=C(C[n+]3ccccc3)CS[C@H]12)c1csc(N)n1)C(=O)O [CEFTAZIDIME]
- MIC (Escherichia coli [1]): > 256 µg/mL
- MIC (Klebsiella pneumoniae [2]): > 256 µg/mL
- MIC (Escherichia coli [3]): 1 µg/mL (≈ 1.83 µM)
- MIC (Escherichia coli [4]): 0.125 µg/mL (≈ 0.229 µM)
- kcat/Km (Klebsiella pneumoniae [7]): 180000 M⁻¹ s⁻¹
- MIC (Escherichia coli [5]): > 256 µg/mL
- Km (Klebsiella pneumoniae [8]): 44 µM
- kcat (Klebsiella pneumoniae [8]): 8 s⁻¹
- MIC (Escherichia coli [6]): > 256 µg/mL

B1: Metallo-beta-lactamase type 2 (Klebsiella pneumoniae), C7C422 (protein)
chain: MELPNIMHPVAKLSTALAAALMLSGCMPGEIRPTIGQQMETGDQRFGDLVFRQLAPNVWQHTSYLDMPGFGAVASNGLIVRDGGRVLVVDTAWTDDQTAQILNWIKQEINLPVALAVVTHAHQDKMGGMDALHAAGIATYANALSNQLAPQEGMVAAQHSLTFAANGWVEPATAPNFGPLKVFYPGPGHTSDNITVGIDGTDIAFGGCLIKDSKAKSLGNLGDADTEHYAASARAFGAAFPKASMIVMSHSAPDSRAAITHTARMADKLR
- kcat/Km [20]: 30000 M⁻¹ s⁻¹
- kcat/Km [21]: 680000 M⁻¹ s⁻¹
- kcat/Km [22]: 20000 M⁻¹ s⁻¹
- kcat/Km [23]: 170000 M⁻¹ s⁻¹
- kcat/Km [24]: 210000 M⁻¹ s⁻¹
- kcat/Km [25]: 660000 M⁻¹ s⁻¹
- kcat/Km [26]: 580000 M⁻¹ s⁻¹
- kcat/Km [27]: 1.17e+06 M⁻¹ s⁻¹
- kcat/Km [28]: 400000 M⁻¹ s⁻¹
- Km [29]: 181 µM
- kcat [29]: 5 s⁻¹
- Km [30]: 16 µM
- kcat [30]: 11 s⁻¹
- kcat [31]: 1 s⁻¹
- Km [32]: 77 µM
- kcat [32]: 13 s⁻¹
- Km [33]: 94 µM
- kcat [33]: 20 s⁻¹
- Km [34]: 22 µM
- kcat [34]: 15 s⁻¹
- Km [35]: 10 µM
- kcat [35]: 6 s⁻¹
- kcat [36]: 14 s⁻¹
- Km [37]: 10 µM
- kcat [37]: 4 s⁻¹

From ChEMBL document CHEMBL1649278, “Characterization of a new metallo-beta-lactamase gene, bla(NDM-1), and a novel erythromycin esterase gene carried on a unique genetic structure in Klebsiella pneumoniae sequence type 14 from India” (2009)
